Results taken from ChEMBL document CHEMBL1629563, “Pharmacokinetic and safety evaluation of BILR 355, a second-generation nonnucleoside reverse transcriptase inhibitor, in healthy volunteers” (Antimicrob Agents Chemother, 2008).

Assays:
Homo sapiens [1] = test: Ratio of Cmax in human at 75 mg, po in presence of 100 mg of ritonavir to Cmax in human at 75 mg, po; type: ADME, organism-based; conditions: in vivo
Homo sapiens [2] = test: Toxicity in healthy human assessed as occurrence of fatigue at 87.5 mg, po administered as single dose coadministered with 100 mg of ritonavir; type: organism-based; conditions: in vivo
Homo sapiens [3] = test: Toxicity in healthy human assessed as occurrence of herpes simplex at 12.5 mg, po administered as single dose relative to control; type: organism-based; conditions: in vivo
Homo sapiens [4] = test: Toxicity in healthy human assessed as occurrence of palpitations at 100 mg, po administered as single dose relative to control; type: organism-based; conditions: in vivo
Homo sapiens [5] = test: Toxicity in healthy human assessed as occurrence of diarrhea at 12.5 mg, po administered as single dose coadministered with 100 mg of ritonavir; type: organism-based; conditions: in vivo
[6] = Apparent volume of distribution in terminal phase in healthy human at 5 mg, po administered as single dose coadministered with 100 mg of ritonavir; type: ADME, organism-based; conditions: in vivo, read-out: Vz/F
In short: (§1)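 Healthy male volunteers, fasted overnight, got one oral dose of BILR 355 in PEG solution with 200 ml water. Ritonavir 100 mg was given 10 h before and again with the dose. Plasma was sampled (EDTA) from predose to 144 h and assayed by validated LC-MS/MS. Cmax and Vz/F came from noncompartmental analysis. Vss/F = CL/F·(MRTp.o. − 1/Ka), with Ka from compartmental modelling.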

Homo sapiens [7] = test: Toxicity in healthy human assessed as occurrence of aphthous stomatitis at 75 mg, po administered as single dose coadministered with 100 mg of ritonavir; type: organism-based; conditions: in vivo
[8] = AUC (0 to last) in healthy human at 5 mg, po administered as single dose coadministered with 100 mg of ritonavir; type: ADME, organism-based; parameters: dose 5 mg, time 0 - last, route oral; conditions: plasma
In short: (§2)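 Healthy male volunteers, fasted. Ritonavir 100 mg given 10 h before and again together with single oral BILR 355 in PEG solution. EDTA plasma sampled predose to 144 h. LC-MS/MS assay after protein precipitation. Noncompartmental analysis, AUC by linear up/log down trapezoidal rule; Vss = CL/F·(MRTp.o. − 1/Ka).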

[9] = Half life in high fat fed healthy human at 50 mg, po administered as single dose coadministered with 100 mg of ritonavir; type: ADME, organism-based; conditions: in vivo
[10] = Mean residence time in healthy human at 50 mg, po administered as single dose coadministered with 100 mg of ritonavir; type: ADME, organism-based; conditions: in vivo
[11] = Tmax in healthy human at 50 mg, po administered as single dose coadministered with 100 mg of ritonavir; type: ADME, organism-based; conditions: in vivo
Homo sapiens [12] = test: Toxicity in healthy human assessed as occurrence of flatulence at 12.5 mg, po administered as single dose relative to control; type: organism-based; conditions: in vivo
Homo sapiens [13] = test: Toxicity in healthy human assessed as occurrence of frequent bowel movements at 75 mg, po administered as single dose relative to control; type: organism-based; conditions: in vivo
Homo sapiens [14] = test: Toxicity in healthy human assessed as occurrence of headache at 5 mg, po administered as single dose relative to control; type: organism-based; conditions: in vivo
[15] = Half life in healthy human at 25 mg, po administered as single dose coadministered with 100 mg of ritonavir; type: ADME, organism-based; conditions: in vivo
Homo sapiens [16] = test: Toxicity in healthy human assessed as occurrence of increase in alanine aminotransferase level at 12.5 mg, po administered as single dose relative to control; type: organism-based; conditions: in vivo
[17] = Tmax in healthy human at 75 mg, po administered as single dose; type: ADME, organism-based; conditions: in vivo
Homo sapiens [18] = test: Toxicity in healthy human assessed as occurrence of increase in alanine aminotransferase level at 75 mg, po administered as single dose relative to control; type: organism-based; conditions: in vivo
[19] = Drug excretion in healthy human urine assessed as unchanged drug at 50 mg, po administered as single dose coadministered with 100 mg of ritonavir by high-pressure liquid chromatography-tandem mass spectrometry/mass spectrometry method; type: ADME, organism-based; conditions: read-out: Drug uptake
In short: (§3)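 Ritonavir 100 mg was given 10 h before and with one oral dose of BILR 355 in PEG solution. Urine was collected by weight as predose blank, then 0-6, 6-24 and 24-72 h, stored at −20°C and assayed by LC-MS/MS. fe = unchanged drug excreted (Ae) as a percentage of dose. Line 50: high-fat breakfast 30 min before dosing.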

[20] = AUC (0 to infinity) in healthy human at 5 mg, po administered as single dose coadministered with 100 mg of ritonavir; type: ADME, organism-based; parameters: dose 5 mg, time infinity, route oral; conditions: plasma; in short: as §2
[21] = Drug excretion in healthy human urine assessed as unchanged drug at 5 mg, po administered as single dose coadministered with 100 mg of ritonavir by high-pressure liquid chromatography-tandem mass spectrometry/mass spectrometry method; type: ADME, organism-based; conditions: read-out: Drug uptake; in short: as §3
[22] = Apparent volume of distribution in terminal phase in healthy human at 100 mg, po administered as single dose; type: ADME, organism-based; conditions: in vivo, read-out: Vz/F
In short: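 Single fasting oral dose of BILR 355 in PEG solution with 200 ml tap water, given to healthy males. Standard breakfast came 60-90 min after the dose. EDTA plasma was sampled predose to 144 h, stored below −18°C and assayed by LC-MS/MS after protein precipitation. Noncompartmental analysis gave Vz/F. Vss/F = CL/F·(MRTp.o. − 1/Ka), with Ka from compartmental modelling.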

Homo sapiens [23] = test: Toxicity in healthy human assessed as occurrence of maculopapular rash at 1 mg, po administered as single dose relative to control; type: organism-based; conditions: in vivo
Homo sapiens [24] = test: AUC (0 to infinity) in healthy human at 75 mg, po administered as single dose; type: ADME, organism-based, Plasma; parameters: dose 75 mg, route oral, time infinity; conditions: in vivo
In short: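 Healthy male volunteers, six active plus two placebo per dose group, single oral dose in PEG solution with 200 ml water after overnight fast; breakfast 60 to 90 min post-dose. EDTA plasma sampled predose to 144 h. Assayed by validated LC-MS/MS after protein precipitation. Noncompartmental analysis, AUC by linear up/log down trapezoidal rule; Vss = CL/F·(MRTp.o. − 1/Ka).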

Homo sapiens [25] = test: Toxicity in healthy human assessed as occurrence of fatigue at 25 mg, po administered as single dose coadministered with 100 mg of ritonavir; type: organism-based; conditions: in vivo
[26] = AUC (0 to last) in healthy human at 25 mg, po administered as single dose coadministered with 100 mg of ritonavir; type: ADME, organism-based; parameters: dose 25 mg, route oral, time 0 - last; conditions: plasma; in short: as §2
Homo sapiens [27] = test: Toxicity in healthy human assessed as occurrence of maculopapular rash at 5 mg, po administered as single dose coadministered with 100 mg of ritonavir; type: organism-based; conditions: in vivo
Homo sapiens [28] = test: Toxicity in healthy human assessed as occurrence of diarrhea at 62.5 mg, po administered as single dose coadministered with 100 mg of ritonavir; type: organism-based; conditions: in vivo
[29] = Apparent volume of distribution at steady state in healthy human at 75 mg, po administered as single dose coadministered with 100 mg of ritonavir; type: ADME, organism-based; conditions: in vivo, read-out: Vss/F; in short: as §1
Homo sapiens [30] = test: Toxicity in healthy human assessed as occurrence of vomiting at 75 mg, po administered as single dose relative to control; type: organism-based; conditions: in vivo

- Ratio (Homo sapiens [1]): 2.3
- Vd/F [6]: 153 L
- AUC(0-t) [8]: 615 ng·h/mL
- half-life [9]: 11 h
- MRT [10]: 16.7 h
- Tmax [11]: 0.958 h
- half-life [15]: 11.5 h
- Tmax [17]: 0.667 h
- dose excreted [19]: 3.58%
- AUC(0-inf) [20]: 707 ng·h/mL
- dose excreted [21]: 4.78%
- Vd/F [22]: 213 L
- AUC (Homo sapiens [24]): 779 ng·h/mL
- AUC(0-t) [26]: 4140 ng·h/mL
- Vd/F [29]: 105 L
SMILES: CCN1c2ncc(CCOc3cc[n+]([O-])c4ccccc34)cc2C(=O)N(C)c2cccnc21 [BILR 355]
- Activity (Homo sapiens [2]): 0%
- Activity (Homo sapiens [3]): 0%
- Activity (Homo sapiens [4]): 0%
- Activity (Homo sapiens [5]): 0%
- Activity (Homo sapiens [7]): 0%
- Activity (Homo sapiens [12]): 0%
- Activity (Homo sapiens [13]): 16.7%
- Activity (Homo sapiens [14]): 0%
- Activity (Homo sapiens [16]): 0%
- Activity (Homo sapiens [18]): 0%
- Activity (Homo sapiens [23]): 0%
- Activity (Homo sapiens [25]): 0%
- Activity (Homo sapiens [27]): 0%
- Activity (Homo sapiens [28]): 0%
- Activity (Homo sapiens [30]): 0%
